Results from ChEMBL document CHEMBL5661969, “Preclinical evaluation of a potent novel DNA-dependent protein kinase inhibitor NU7441” (Cancer Res, 2006).

How the values were obtained:
[1] = target: DNA-dependent protein kinase catalytic subunit (Homo sapiens, UniProt P78527); conditions: SW620, dose 1.0 µmol/L, time 17.0 hrs
[2] = Toxicity in human SW620 cell xenografted athymic nude CD1 mouse assessed as maximum body weight loss at 10 mg/kg, ip administered 5 times daily for 5 days relative to control; type: organism-based, SW-620; conditions: in vivo, 120 h, time 5 day
Outline: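 CD-1 nude mice carry palpable s.c. SW620 xenografts (~5×5 mm, 8-10 days), five per group. Treated i.p. daily for 5 days with saline, agent in 40% PEG 400/saline, etoposide phosphate 11.35 mg/kg (equal to 10 mg/kg etoposide), or both, agent given immediately before etoposide phosphate. Read-outs are median relative tumour volume, time to 4× volume (growth delay) and body weight.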

[3] = Ratio of drug level in liver to plasma of human SW620 cell xenografted athymic nude CD1 mouse at 10 mg/kg, ip measured after 60 mins by HPLC analysis; type: ADME, organism-based
Outline: (§1)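 Female CD-1 nu/nu mice bearing s.c. flank SW620 tumours (1×10^7 cells, ~650 mm³ at 10–14 days) given 10 mg/kg i.p. Tissues snap frozen, homogenised 1:3 in PBS. Acetonitrile precipitation, C18 HPLC with acetate pH 5/acetonitrile 75:25 mobile phase, UV 329 nm; tissue levels by method of addition. Tissue/plasma ratio, mean of three mice per time.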

[4] = Tmax in BALB/c mouse at 10 mg/kg, ip by HPLC analysis; type: ADME, organism-based; conditions: in vivo
Outline: (§2)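 Female BALB/c mice dosed 5 mg/kg i.v. in 10% DMSO/10% cyclodextrin in saline, or 10 mg/kg i.p. or orally at 1 mg/mL in 40% PEG400/saline. Plasma taken at 5, 10, 15, 30, 60, 90, 120, 180, 240 and 360 min, three mice per time. Acetonitrile precipitation, C18 HPLC with UV detection at 329 nm against a plasma standard curve. Parameters derived from mean concentrations.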

[5] = Ratio of drug level in kidney to plasma of human SW620 cell xenografted athymic nude CD1 mouse at 10 mg/kg, ip measured after 15 mins by HPLC analysis; type: ADME, organism-based; conditions: kidney and plasma
Outline: as §1

[6] = Ratio of drug level in spleen to plasma of human SW620 cell xenografted athymic nude CD1 mouse at 10 mg/kg, ip measured after 15 mins by HPLC analysis; type: ADME, organism-based
Outline: as §1

SW-620 [7] = assay: Induction of DNA damage in human SW620 cells assessed as formation of gammaH2AX phosphorylation foci per cell at 1 umol/L measured after 1 hr by DAPI staining based immunofluorescence microscopic analysis; type: toxicity; conditions: sw-620, 1 h, 1 µM, dose 1 µmol/L
Outline: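 SW620 cells on coverslips at 50–70% confluence, preincubated 1 h ± 1 μmol/L agent, then 1 μmol/L etoposide for 1 h, washed three times, and kept ± agent for up to 24 h. Fixation in −20 °C methanol, then anti-γH2AX Ser139 antibody with FITC secondary and DAPI mounting. Foci counted in 30 nuclei from three areas per sample, in triplicate.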

[8] = AUCinfinity in BALB/c mouse at 5 mg/kg, iv by HPLC analysis; type: ADME, organism-based; conditions: in vivo
Outline: as §2

[9] = Growth inhibition of human LoVo cells at 1 umol/L measured after 5 days by crystal violet staining based assay relative to control; type: toxicity, cell-based; conditions: dose 1 µmol/L, time 5 day, read-out: GI
Outline: (§3)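 LoVo and SW620 cells in 96-well plates under 5-day continuous exposure to agent, and growth measured relative to control.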

[10] = AUCinfinity in BALB/c mouse at 10 mg/kg, po by HPLC analysis; type: ADME, organism-based; conditions: in vivo
Outline: as §2

[11] = Ratio of drug level in brain to plasma of human SW620 cell xenografted athymic nude CD1 mouse at 10 mg/kg, ip measured after 240 mins by HPLC analysis; type: ADME, organism-based; conditions: brain and plasma, read-out: BPR
Outline: as §1

[12] = Drug level in tumor of human SW620 cell xenografted athymic nude CD1 mouse at 10 mg/kg, ip measured after 4 hrs by HPLC analysis; type: ADME, organism-based, Neoplasm, SW-620; conditions: read-out: Drug uptake
Outline: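 CD1 nu/nu female mice carry s.c. SW620 flank tumours (1×10^7 cells), used at ~650 mm³. Single 10 mg/kg i.p. dose, tumour excised and snap frozen at time points up to 240 min, then homogenized 1:3 in PBS. HPLC-UV at 329 nm; tissue levels by the method of addition. Three mice per time point.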

[13] = Ratio of drug level in kidney to plasma of human SW620 cell xenografted athymic nude CD1 mouse at 10 mg/kg, ip measured after 30 mins by HPLC analysis; type: ADME, organism-based; conditions: kidney and plasma
Outline: as §1

[14] = Inhibition of DNA-PK in Chinese hamster DNA-PK proficient V3-YAC cells assessed as potentiation of ionizing radiation-induced cytotoxicity by measuring radiation LD90 at 0.5 umol/L preincubated for 1 hr followed by gamma-irradiation and measured after 16 hrs by crystal violet staining based assay; set-up: species or system Cricetulus griseus; conditions: dose 0.5 µmol/L; time 17 hrs; condition cancer
Outline: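 Clonogenic assay in V3/V3-YAC cells. Cells were then reseeded in drug-free medium, and crystal violet colonies were counted after 10–14 days. LD90 is the radiation dose killing 90%. DMR90 is LD90 without inhibitor divided by LD90 with inhibitor.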

[15] = Ratio of drug level in liver to plasma of human SW620 cell xenografted athymic nude CD1 mouse at 10 mg/kg, ip measured after 240 mins by HPLC analysis; type: ADME, organism-based
Outline: as §1

[16] = Cmax in BALB/c mouse at 5 mg/kg, iv by HPLC analysis; type: ADME, organism-based; conditions: in vivo
Outline: as §2

[17] = Clearance in BALB/c mouse at 10 mg/kg, po by HPLC analysis; type: ADME, organism-based; conditions: in vivo
Outline: as §2

[18] = Growth inhibition of human SW620 cells at 1 umol/L measured after 5 days by crystal violet staining based assay relative to control; type: toxicity, cell-based, SW-620; conditions: dose 1 µmol/L, time 5 day, read-out: GI
Outline: as §3

SW-620 [19] = assay: Cell cycle arrest in human SW620 cells assessed as reduction in S-phase cell population at 1 umol/L measured after 1 hr by propidium iodide staining based flow cytometry relative to control; type: toxicity; set-up: scale not given: the % may be the effect or the level left; conditions: sw-620, 1 µM, dose 1 µmol/L
Outline: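 Asynchronous SW620 or LoVo cells, seeded 24 h earlier, given control or 1 μmol/L agent medium for 1 h before ionizing radiation, etoposide or doxorubicin, then incubated a further 16 h. Cells fixed in 70% ethanol, stained with propidium iodide (400 μg/mL) plus RNase (1 mg/mL), and analysed by 488 nm flow cytometry.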

[20] = Ratio of drug level in spleen to plasma of human SW620 cell xenografted athymic nude CD1 mouse at 10 mg/kg, ip measured after 30 mins by HPLC analysis; type: ADME, organism-based
Outline: as §1

[21] = AUCinfinity in BALB/c mouse at 10 mg/kg, ip by HPLC analysis; type: ADME, organism-based; conditions: in vivo
Outline: as §2

[22] = Elimination half life in BALB/c mouse at 10 mg/kg, po by HPLC analysis; type: ADME, organism-based; conditions: in vivo, read-out: beta t1/2
Outline: as §2

[23] = Ratio of drug level in tumor to plasma of human SW620 cell xenografted athymic nude CD1 mouse at 10 mg/kg, ip measured after 15 mins by HPLC analysis; type: ADME, organism-based; conditions: tumor and plasma
Outline: as §1

[24] = Growth inhibition of human LoVo cells measured after 5 days by crystal violet staining based assay; type: toxicity, cell-based; conditions: time 5 day
Outline: as §3

[25] = AUClast in BALB/c mouse at 5 mg/kg, iv by HPLC analysis; type: ADME, organism-based; conditions: in vivo
Outline: as §2

Sequence of DNA-dependent protein kinase catalytic subunit (P78527 whole entry): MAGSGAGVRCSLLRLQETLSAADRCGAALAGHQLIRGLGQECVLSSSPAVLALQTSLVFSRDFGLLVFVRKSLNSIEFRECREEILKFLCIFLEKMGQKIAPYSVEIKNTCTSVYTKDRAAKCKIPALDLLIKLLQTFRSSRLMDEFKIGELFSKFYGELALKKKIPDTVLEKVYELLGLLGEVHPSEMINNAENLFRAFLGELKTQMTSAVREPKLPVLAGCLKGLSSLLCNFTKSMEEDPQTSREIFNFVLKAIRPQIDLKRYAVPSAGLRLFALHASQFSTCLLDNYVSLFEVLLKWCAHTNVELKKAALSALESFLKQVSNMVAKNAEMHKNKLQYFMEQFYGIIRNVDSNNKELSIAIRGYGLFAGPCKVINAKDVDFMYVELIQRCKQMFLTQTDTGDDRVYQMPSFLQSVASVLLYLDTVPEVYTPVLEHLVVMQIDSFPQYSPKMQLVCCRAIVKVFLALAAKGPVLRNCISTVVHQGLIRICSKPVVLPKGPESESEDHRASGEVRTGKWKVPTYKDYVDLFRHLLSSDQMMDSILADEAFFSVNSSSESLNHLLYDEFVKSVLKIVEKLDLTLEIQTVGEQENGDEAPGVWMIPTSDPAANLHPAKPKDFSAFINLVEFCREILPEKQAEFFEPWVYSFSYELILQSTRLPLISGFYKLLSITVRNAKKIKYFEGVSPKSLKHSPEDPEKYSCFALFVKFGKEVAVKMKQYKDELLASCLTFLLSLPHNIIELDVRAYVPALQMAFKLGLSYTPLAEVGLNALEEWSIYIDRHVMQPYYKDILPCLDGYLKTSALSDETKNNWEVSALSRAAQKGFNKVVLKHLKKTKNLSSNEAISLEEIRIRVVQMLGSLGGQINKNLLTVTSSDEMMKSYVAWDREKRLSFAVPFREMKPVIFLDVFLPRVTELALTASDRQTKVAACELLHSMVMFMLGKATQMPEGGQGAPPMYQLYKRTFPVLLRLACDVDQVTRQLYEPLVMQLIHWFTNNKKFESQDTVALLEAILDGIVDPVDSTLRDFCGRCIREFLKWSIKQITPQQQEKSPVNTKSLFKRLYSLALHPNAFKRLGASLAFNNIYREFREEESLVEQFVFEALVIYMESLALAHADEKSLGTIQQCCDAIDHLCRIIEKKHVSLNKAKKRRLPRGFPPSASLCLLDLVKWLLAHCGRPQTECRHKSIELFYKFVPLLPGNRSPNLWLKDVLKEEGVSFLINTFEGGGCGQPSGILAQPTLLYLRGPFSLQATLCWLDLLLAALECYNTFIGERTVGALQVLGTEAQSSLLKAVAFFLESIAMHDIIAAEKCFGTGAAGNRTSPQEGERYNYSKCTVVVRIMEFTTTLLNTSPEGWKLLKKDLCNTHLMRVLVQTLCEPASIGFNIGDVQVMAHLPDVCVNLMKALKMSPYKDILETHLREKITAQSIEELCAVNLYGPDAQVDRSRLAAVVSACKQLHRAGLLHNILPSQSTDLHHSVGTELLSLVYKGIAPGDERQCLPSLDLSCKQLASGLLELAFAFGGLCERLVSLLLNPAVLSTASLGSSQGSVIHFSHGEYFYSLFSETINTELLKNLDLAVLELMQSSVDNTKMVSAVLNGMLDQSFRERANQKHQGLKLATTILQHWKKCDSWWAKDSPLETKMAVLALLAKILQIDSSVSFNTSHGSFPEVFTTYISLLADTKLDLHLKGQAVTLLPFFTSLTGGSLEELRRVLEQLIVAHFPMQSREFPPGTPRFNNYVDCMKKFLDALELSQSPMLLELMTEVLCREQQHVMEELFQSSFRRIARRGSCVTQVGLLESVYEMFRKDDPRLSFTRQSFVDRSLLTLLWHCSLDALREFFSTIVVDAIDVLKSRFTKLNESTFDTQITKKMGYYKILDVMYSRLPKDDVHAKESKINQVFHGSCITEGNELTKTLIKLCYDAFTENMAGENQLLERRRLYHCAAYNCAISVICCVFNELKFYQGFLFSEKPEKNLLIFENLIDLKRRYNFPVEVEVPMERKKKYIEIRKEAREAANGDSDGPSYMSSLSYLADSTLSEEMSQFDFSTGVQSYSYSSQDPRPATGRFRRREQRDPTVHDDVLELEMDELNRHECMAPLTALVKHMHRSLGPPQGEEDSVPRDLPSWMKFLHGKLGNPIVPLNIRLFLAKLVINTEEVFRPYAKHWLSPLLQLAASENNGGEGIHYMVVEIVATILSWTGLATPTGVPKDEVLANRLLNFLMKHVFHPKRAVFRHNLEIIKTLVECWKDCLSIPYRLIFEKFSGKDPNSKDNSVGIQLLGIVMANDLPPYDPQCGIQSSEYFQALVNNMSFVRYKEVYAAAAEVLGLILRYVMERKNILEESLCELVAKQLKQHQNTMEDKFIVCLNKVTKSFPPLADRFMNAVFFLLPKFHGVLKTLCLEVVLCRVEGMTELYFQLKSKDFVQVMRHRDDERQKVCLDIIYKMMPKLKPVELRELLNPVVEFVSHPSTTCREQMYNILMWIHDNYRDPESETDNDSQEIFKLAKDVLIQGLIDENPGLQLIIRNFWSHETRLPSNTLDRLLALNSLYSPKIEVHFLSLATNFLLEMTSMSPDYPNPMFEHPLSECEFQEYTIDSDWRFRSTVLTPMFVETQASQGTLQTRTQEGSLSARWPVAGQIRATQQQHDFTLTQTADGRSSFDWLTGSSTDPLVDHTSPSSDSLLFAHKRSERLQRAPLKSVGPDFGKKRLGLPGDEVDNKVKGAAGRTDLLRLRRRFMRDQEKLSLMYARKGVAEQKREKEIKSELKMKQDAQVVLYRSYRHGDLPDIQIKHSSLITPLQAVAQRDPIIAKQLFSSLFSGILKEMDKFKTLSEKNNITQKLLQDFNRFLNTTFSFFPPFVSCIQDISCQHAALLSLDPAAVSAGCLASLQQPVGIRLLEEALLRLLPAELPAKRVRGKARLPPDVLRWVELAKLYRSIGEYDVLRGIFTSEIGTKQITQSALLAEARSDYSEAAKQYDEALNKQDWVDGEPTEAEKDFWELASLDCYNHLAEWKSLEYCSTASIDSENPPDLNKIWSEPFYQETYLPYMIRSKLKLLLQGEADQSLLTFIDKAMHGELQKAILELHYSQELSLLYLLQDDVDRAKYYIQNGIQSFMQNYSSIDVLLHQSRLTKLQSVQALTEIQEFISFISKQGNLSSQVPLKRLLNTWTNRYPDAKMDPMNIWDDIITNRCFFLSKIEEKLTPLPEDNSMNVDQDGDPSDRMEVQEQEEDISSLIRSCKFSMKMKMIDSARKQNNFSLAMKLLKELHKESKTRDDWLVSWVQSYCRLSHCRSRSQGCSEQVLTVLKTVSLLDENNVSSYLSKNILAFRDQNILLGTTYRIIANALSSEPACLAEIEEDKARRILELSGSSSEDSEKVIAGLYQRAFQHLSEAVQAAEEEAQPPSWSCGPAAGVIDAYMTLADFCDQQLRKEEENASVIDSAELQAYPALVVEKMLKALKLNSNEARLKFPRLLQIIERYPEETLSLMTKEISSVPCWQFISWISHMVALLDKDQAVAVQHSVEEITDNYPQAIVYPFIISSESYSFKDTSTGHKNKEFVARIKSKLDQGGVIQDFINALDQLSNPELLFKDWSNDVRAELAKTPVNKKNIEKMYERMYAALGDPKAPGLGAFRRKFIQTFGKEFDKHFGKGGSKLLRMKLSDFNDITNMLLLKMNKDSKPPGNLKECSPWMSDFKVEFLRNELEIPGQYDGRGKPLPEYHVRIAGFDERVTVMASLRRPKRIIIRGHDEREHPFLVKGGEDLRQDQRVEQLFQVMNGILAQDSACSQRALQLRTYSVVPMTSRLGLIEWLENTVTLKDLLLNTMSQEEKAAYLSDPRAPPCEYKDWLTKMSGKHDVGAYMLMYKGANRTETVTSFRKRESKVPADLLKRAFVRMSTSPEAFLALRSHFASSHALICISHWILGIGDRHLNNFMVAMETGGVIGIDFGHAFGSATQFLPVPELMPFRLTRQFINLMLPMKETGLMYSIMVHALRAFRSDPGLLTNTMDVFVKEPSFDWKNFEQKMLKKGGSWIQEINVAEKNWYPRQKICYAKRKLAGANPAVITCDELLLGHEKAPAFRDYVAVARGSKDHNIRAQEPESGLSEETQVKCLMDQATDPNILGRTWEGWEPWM

Compound O=c1cc(N2CCOCC2)oc2c(-c3cccc4c3sc3ccccc34)cccc12 has an LD90 [1] of 1.1 Gy, an Activity [2] of 12% and a Kp at 1 h [3] of 5.4. The Tmax [4] was 5 min, the Kp at 0.25 h [5] was 4.2 and the Kp at 0.25 h [6] was 4.6. The Activity (SW-620 [7]) was 0.13, the AUC(0-inf) [8] was 1300 ng·h/mL and the inhibition at 120 h, 1 µM [9] was 78%. The AUC(0-inf) [10] was 1200 ng·h/mL, the Kp at 4 h [11] was 6.2 and the concentration at 4 h [12] was 500 nM. The Kp at 0.5 h [13] was 3.4, the LD90 [14] was 2.8 Gy and the Kp at 4 h [15] was 5. It also gave a Cmax [16] of 1600 ng/mL, a CL/F [17] of 140 mL/min/kg and an inhibition at 120 h, 1 µM [18] of 8%. For the same compound, the Activity (SW-620 [19]) was 24%, the Kp at 0.5 h [20] was 3.2 and the AUC(0-inf) [21] was 2530 ng·h/mL. The half-life [22] was 2.12 h, the Kp at 0.25 h [23] was 0.38 and the GI50 at 120 h [24] was 520 nM. The AUC(0-t) [25] was 1270 ng·h/mL.
